The structures appear in SMILES notation. The source made the active and inactive calls. The rule behind the calls is not given here.

For series [1], the system named is Rattus norvegicus. The experiment in a line: Antiinflammatory activity in Wistar rat assessed as inhibition of FCA-induced paw inflammation at 30 mg/kg/day, ip for 5 days and measured 6 hrs after FCA challenge relative to control. The note with it: 120 h, time 5 day. It is filed as functional. The method in brief: (§1)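 Male Wistar rats (200–225 g) randomized by paw volume, n = 6. Test agent i.p. daily for 5 days or reference oral on day 5; 1 h after dosing on day 5, 100 μg M. tuberculosis in 50 μl IFA injected sub-plantar into both hind paws. Paw volume plethysmometry at 2, 6, 24 h; % inhibition versus vehicle disease control.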

The nature of series [2]: Toxicity in DBA1 mouse semi-therapeutic collagen induced arthritis model assessed as thymus weight at 30 mg/kg/day, ip QD dosed during day 21 to day 36 post immunization (reference value: 12.20 +/- 1.5 mg). It is filed as organism-based. The note with it: in vivo, 384 h, time 16 day.
Series [3] deals with Mus musculus. The experiment in a line: Anti-rheumatic activity in DBA1 mouse semi-therapeutic collagen induced arthritis model assessed as mild cartilaginous change like proteoglycan loss at 30 mg/kg/day, ip QD dosed during day 21 to day 36 post immunization by Safranin O staining analysis. As to conditions: time 16.0 day. It is filed as functional, organism-based. The method in brief: (§2)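 Right fore and hind paws from collagen-induced arthritic DBA1 mice (treated day 21–36, sacrificed day 37) paraffin-sectioned and stained with Safranin O to detect proteoglycan/glycosaminoglycan loss in articular cartilage.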

For series [4], the system named is RAW264.7. The experiment in a line: Cytotoxicity in mouse RAW264.7 cells at 100 to 100000 nM incubated for 24 hrs by SRB assay. It is filed as toxicity, cell-based. As to conditions: raw264.7, 24 h, 100 µM, dose 100-100000 nM. The method in brief: (§3)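 RAW 264.7 (DMEM) or THP-1 (RPMI-1640) cells, 10% FBS, seeded 10,000/well and exposed 24 h to compound in DMSO over 100–100000 nM. SRB staining, absorbance 530 nm; % survival relative to untreated cells, mean ± SD, n = 3.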
(In general: In SRB staining, fixed cells bind dye roughly in proportion to their protein.)

In series [5] the test system is RAW264.7. The experiment in a line: Inhibition of LPS-stimulated NO production in mouse RAW264.7 cells pre-incubated for 24 hrs before LPS-stimulation and measured after 24 hrs post LPS challenge by Griess assay. The note with it: time 48.0 hrs. Format: functional, cell-based. The method in brief:
(§4)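 RAW 264.7 cells (1 million) in 24-well plates, 24 h settle, compound 24 h, then LPS 100 ng/ml for 24 h. Medium nitrite measured with Griess reagent (1% sulfanilamide, 0.1% naphthylethylenediamine in 2.5% phosphoric acid), 10 min room temperature, absorbance 570 nm, quantified against sodium nitrite standard curve; mean ± SD, n = 3.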
Background: Griess reagent forms a coloured azo dye with nitrite.

The test system of series [6] is Rattus norvegicus. The experiment in a line: Antiinflammatory activity in Wistar rat assessed as inhibition of FCA-induced paw inflammation at 30 mg/kg/day, ip for 5 days and measured 24 hrs after FCA challenge relative to control. Format: functional. The note with it: 120 h, time 5 day. The method in brief:
as §1

In series [7] the test system is Mus musculus. The experiment in a line: Anti-rheumatic activity in DBA1 mouse semi-therapeutic collagen induced arthritis model assessed as inhibition of clinical arthritic scores at 30 mg/kg/day, ip QD dosed during day 21 to day 36 post immunization by hematoxylin and eosin staining based analysis. It is filed as functional. The note with it: DBA1, 384 h, time 16 day. The method in brief:
(§5)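 Collagen-induced arthritis in female DBA1 mice: collagen II/CFA intradermal at tail base day 0, collagen/IFA boost day 21, LPS 50 μg i.p. day 28; once-daily dosing day 21 to 36, six per group. Arthritic clinical scores followed daily from day 28 to 37; mean ± SEM versus vehicle-treated disease control.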

Series [8] has as its system Mus musculus. The experiment in a line: Anti-rheumatic activity in DBA1 mouse semi-therapeutic collagen induced arthritis model assessed as inhibition of IL6 level in paw tissues at 30 mg/kg/day, ip QD dosed during day 21 to day 36 post immunization by ELISA analysis. It is filed as functional. The note with it: 384 h, time 16 day. The method in brief: (§6)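 Female DBA1 mice (6–8 weeks) immunized intradermally at tail base on day 0 with bovine type II collagen in CFA, boosted day 21 with collagen in IFA, LPS 50 μg i.p. day 28; dosed day 21–36 (n = 6/group). Day 37 left paws frozen, pulverized in liquid nitrogen, homogenized in T-PER, spun 500 g 10 min 4 °C; supernatant IL-6 by ELISA, normalized per mg protein.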
In general terms: An ELISA detects its analyte on a solid surface through an enzyme-linked reagent.

Series [9] concerns THP-1. The experiment in a line: Inhibition of LPS-stimulated TNFalpha production in PMA-activated human THP-1 cells pre-incubated for 24 hrs before LPS-stimulation and measured after 4 hrs post LPS challenge by ELISA. Format: functional, cell-based. The note with it: time 28.0 hrs. The method in brief: (§7)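 THP-1 cells, 10,000/well, differentiated with 32 nM PMA for 24 h, medium replaced and rested 24 h, then compound 24 h before LPS: 10 ng/ml for 4 h (TNF-α) or 100 ng/ml for 8 h (IL-6). Conditioned medium assayed by human ELISA at 450 nm; mean ± SD, n = 3; IC50 from dose–response.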

Series [10] has as its system RAW264.7. The experiment in a line: Inhibition of LPS-stimulated NO production in mouse RAW264.7 cells at 10 uM pre-incubated for 24 hrs before LPS-stimulation and measured after 24 hrs post LPS challenge by Griess assay. Format: functional. As to conditions: time 48 hrs. The method in brief:
as §4

The nature of series [11]: Toxicity in DBA1 mouse semi-therapeutic collagen induced arthritis model assessed as change in body weight at 30 mg/kg/day, ip QD dosed during day 21 to day 36 post immunization (reference value: -25.03 +/- 5.22%). As to conditions: in vivo, 384 h, time 16 day. Format: organism-based.
Series [12] has as its system THP-1. The experiment in a line: Cytotoxicity in human THP-1 cells at 100 to 100000 nM incubated for 24 hrs by SRB assay. Format: toxicity, cell-based. The note with it: thp-1, 24 h, 100 µM, dose 100-100000 nM. The method in brief: as §3
Series [13] concerns Mus musculus. The experiment in a line: Anti-rheumatic activity in DBA1 mouse semi-therapeutic collagen induced arthritis model assessed as inhibition of histopathological changes (cartilage erosion, synovial hyperplasia and inflammation) at 30 mg/kg/day, ip QD dosed during day 21 to day 36 post immunization by hematoxylin and eosin staining based analysis. It is filed as functional. As to conditions: DBA1, 384 h, time 16 day. The method in brief: (§8)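 Histopathology in collagen II/CFA-immunized DBA1 mice (day 21 boost, day 28 LPS i.p.), treated day 21–36, n = 6. Right fore and hind paws taken at sacrifice on day 37, paraffin-embedded, sectioned, H&E-stained and scored for cartilage erosion, synovial hyperplasia, pannus and cell infiltration.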

Series [14] in a line: Toxicity in DBA1 mouse semi-therapeutic collagen induced arthritis model assessed as spleen weight at 30 mg/kg/day, ip QD dosed during day 21 to day 36 post immunization (reference value: 226.4 +/- 11.03 mg). It is filed as organism-based. As to conditions: in vivo, 384 h, time 16 day.
Series [15] has as its system Rattus norvegicus. The experiment in a line: Antiinflammatory activity in Wistar rat assessed as inhibition of FCA-induced paw inflammation at 30 mg/kg/day, ip for 5 days measured 2 hrs after FCA challenge relative to control. Format: functional. As to conditions: 120 h, time 5 day. The method in brief: as §1
The subject of series [16] is THP-1. The experiment in a line: Inhibition of LPS-stimulated IL6 production in PMA-activated human THP-1 cells pre-incubated for 24 hrs before LPS-stimulation and measured after 8 hrs post LPS challenge by ELISA. It is filed as functional, cell-based. The note with it: time 32.0 hrs. The method in brief: as §7
Series [17] relates to Rattus norvegicus. The experiment in a line: Antiinflammatory activity in Wistar rat assessed as inhibition of FCA-induced paw inflammation at 1 mg/kg/day, po […] measured 2 hrs after FCA challenge relative to control. Format: functional. The method in brief:
as §1

Series [18] has as its system Rattus norvegicus. The experiment in a line: Antiinflammatory activity in Wistar rat assessed as inhibition of FCA-induced paw inflammation at 1 mg/kg/day, […] measured 24 hrs after FCA challenge relative to control. Format: functional. As to conditions: route po. The method in brief:
as §1

Series [19] has as its system Mus musculus. The experiment in a line: Anti-rheumatic activity in DBA1 mouse semi-therapeutic collagen induced arthritis model assessed as inhibition of clinical arthritic scores at 0.1 mg/kg/day, po QD dosed during day 21 to day 36 post immunization by hematoxylin and eosin staining based analysis. It is filed as functional. The note with it: DBA1, 384 h, time 16 day. The method in brief: as §5

Series [20] can be described thus: Toxicity in DBA1 mouse semi-therapeutic collagen induced arthritis model assessed as change in body weight at 0.1 mg/kg/day, po QD dosed during day 21 to day 36 post immunization (reference value: -25.03 +/- 5.22%). As to conditions: in vivo, 384 h, time 16 day. It is filed as organism-based.
Series [21] has as its system Mus musculus. The experiment in a line: Anti-rheumatic activity in DBA1 mouse semi-therapeutic collagen induced arthritis model assessed as mild cartilaginous change like proteoglycan loss at 0.1 mg/kg/day, po QD dosed during day 21 to day 36 post immunization by Safranin O staining analysis. It is filed as functional, organism-based. The note with it: time 16.0 day. The method in brief:
as §2

Series [22] deals with Mus musculus. The experiment in a line: Anti-rheumatic activity in DBA1 mouse semi-therapeutic collagen induced arthritis model assessed as inhibition of IL6 level in paw tissues at 0.1 mg/kg/day, po QD dosed during day 21 to day 36 post immunization by ELISA analysis. Format: functional. The note with it: 384 h, time 16 day. The method in brief:
as §6

The subject of series [23] is Rattus norvegicus. The experiment in a line: Antiinflammatory activity in Wistar rat assessed as inhibition of FCA-induced paw inflammation at 1 mg/kg/day, po […] measured 6 hrs after FCA challenge relative to control. It is filed as functional. The method in brief:
as §1

Series [24] relates to Mus musculus. The experiment in a line: Anti-rheumatic activity in DBA1 mouse semi-therapeutic collagen induced arthritis model assessed as inhibition of histopathological changes (cartilage erosion, synovial hyperplasia and inflammation) at 0.1 mg/kg/day, po QD dosed during day 21 to day 36 post immunization by hematoxylin and eosin staining based analysis. The note with it: DBA1, 384 h, time 16 day. It is filed as functional. The method in brief: as §8

Series [25] can be described thus: Toxicity in DBA1 mouse semi-therapeutic collagen induced arthritis model assessed as thymus weight at 0.1 mg/kg/day, po QD dosed during day 21 to day 36 post immunization (reference value: 12.20 +/- 1.5 mg). It is filed as organism-based. The note with it: in vivo, 384 h, time 16 day.
Series [26] in a line: Toxicity in DBA1 mouse semi-therapeutic collagen induced arthritis model assessed as spleen weight at 0.1 mg/kg/day, po QD dosed during day 21 to day 36 post immunization (reference value: 226.4 +/- 11.03 mg). It is filed as organism-based. The note with it: in vivo, 384 h, time 16 day.

For orientation: inhibition in vivo means the drop in the measured response relative to a control, in per cent. By inhibition is commonly meant the share of the control response that was lost under treatment. As to `CN1CCc2c(c3ccccc3n2Cc2ccc(C(=O)NO)cc2)C1` [TUBASTATIN A], the inhibition in vivo at 30 mg/kg/day with Rattus norvegicus [1] stood at 40.3%; with Rattus norvegicus [6], 38.6%; in the series with Mus musculus [7], 73%; in the series with Mus musculus [8], 59%; in the series on Mus musculus [13] it was 71%; with Rattus norvegicus [15], 71.9%. The Activity is recorded as 17.5 mg in series [2]; “Non-Toxic” in the series with RAW264.7 [4]; -1.07% in [11]; “Non-Toxic” in the series on THP-1 [12]; 182 mg in series [14]. In addition, in the series with Mus musculus [3], the result was Active. In addition, the inhibition entry with RAW264.7 [5], in the series on THP-1 [9] and with THP-1 [16] was “Dose-Dependent Effect” each time. The same molecule had an inhibition at 10 µM with RAW264.7 [10] of 66%.
With `C[C@@H]1C[C@H]2[C@@H]3CCC4=CC(=O)C=C[C@]4(C)[C@@]3(F)[C@@H](O)C[C@]2(C)[C@@]1(O)C(=O)CO` [DEXAMETHASONE], the inhibition in vivo at 1 mg/kg/day with Rattus norvegicus [17] was 65.4%; in the series on Rattus norvegicus [18], 49.5%; with Rattus norvegicus [23], 90.5%. Moreover, the inhibition in vivo at 0.1 mg/kg/day in the series on Mus musculus [19] turned out to be 92%; in the series on Mus musculus [22], 66%; in the series on Mus musculus [24], 100%. Besides, the Activity in [20] is listed as -13.9%; in series [25], 6.5 mg; in [26], 52.5 mg. In addition, the result in the series with Mus musculus [21] was Active. The molecule also registered an inhibition at 10 µM in the series with RAW264.7 [10] of 36%.

The values above are taken from ChEMBL document CHEMBL5715948, “Tubastatin, a selective histone deacetylase 6 inhibitor shows anti-inflammatory and anti-rheumatic effects” (Int Immunopharmacol, 2013).
